# Test results: ChEMBL document CHEMBL1909581, “Growth inhibition of human lung cancer cells via down-regulation of epidermal growth factor receptor signaling by yuanhuadine, a daphnane diterpene from Daphne genkwa” (J Nat Prod, 2011)
# The source made the active and inactive calls. No cut-off for these calls is given here.
# Tests used:
# [1] = target: Mitogen-activated protein kinase; ERK1/ERK2 (Homo sapiens) (UniProt P27361+P28482); assay: Inhibition of ERK1/2 in human A549 cells at 5 to 40 nM after 24 hrs by Western blot analysis; assay type: cell-based
# How it was run: (§1)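 A549 cells (RPMI 1640, 10% FBS, 37 °C, 5% CO2) exposed to the compound at various concentrations for 24 or 48 h. Lysates run on 6–15% SDS-PAGE, transferred to PVDF, probed with primary antibodies overnight at 4 °C, and detected by ECL. Blots shown are representative of three independent experiments.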
# [2] = target: Hepatocyte growth factor receptor (Homo sapiens) (UniProt P08581); assay: Inhibition of c-Met phosphorylation at Tyr1003 in HGF-stimulated human A549 cells pretreated at 5 to 100 nM for 2 hrs by Western blot analysis; assay type: cell-based
# How it was run: (§2)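 A549 cells pretreated for 2 h with the compound at 5, 20 or 100 nM, then stimulated with HGF (50 ng/mL) for 10 min. c-Met and its downstream signalling proteins read by Western blot (SDS-PAGE, PVDF transfer, ECL detection).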
# A549 [3] = assay: Cell cycle arrest in human A549 cells assessed as accumulation at Sub-G1 phase at 20 nM after 24 hrs by propidium iodide staining-based flow cytometric analysis (reference value: 0.2 %); assay type: functional
# A549 [4] = assay: Downregulation of c-myc expression in human A549 cells at G1 phase at 5 to 100 nM after 24 to 48 hrs by Western blot analysis; assay type: functional, cell-based
# How it was run: (§3)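 A549 cells treated with a range of concentrations for 24 or 48 h. Lysates run on 6–15% SDS-PAGE and blotted to PVDF, blocked in 5% milk/PBST. Primary antibodies overnight at 4 °C, secondary 2 h at room temperature, ECL detection. Representative of three independent experiments.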
# A549 [5] = assay: Cell cycle arrest in human A549 cells assessed as accumulation at S phase at 20 nM after 24 hrs by propidium iodide staining-based flow cytometric analysis (reference value: 31.6 %); assay type: functional
# A549 [6] = assay: Antitumor activity against human A549 cells xenografted in BALB/c mouse assessed as inhibition of tumor growth at 0.2 mg/kg, po once daily for 14 days measured for 27 days relative to control; assay type: functional, organism-based; design: dose 0.2 mg/kg
# How it was run: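 Female nu/nu nude mice given 3 × 10^6 A549 cells sc into the right flank, in 200 μL medium. At ~100 mm3, randomized into groups of five. Dosed orally once daily for 14 days in 100 μL ethanol–Tween 80–water (1:1:98), vehicle as control. Tumor volume measured by caliper every 2–3 days; body weight monitored.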
# A549 [7] = assay: Cell cycle arrest in human A549 cells assessed as accumulation at G2/M phase at 100 nM after 24 hrs by propidium iodide staining-based flow cytometric analysis (reference value: 18.9 %); assay type: functional
# [8] = target: Hepatocyte growth factor receptor (Homo sapiens) (UniProt P08581); assay: Inhibition of c-Met-mediated ERK1/2 phosphorylation in HGF-stimulated human A549 cells pretreated at 5 to 100 nM by Western blot analysis; assay type: cell-based; how it was run: as §2
# A549 [9] = assay: Cell cycle arrest in human A549 cells assessed as accumulation at G2/M phase at 100 nM after 48 hrs by propidium iodide staining-based flow cytometric analysis (reference value: 18.9 %); assay type: functional
# A549 [10] = assay: Cell cycle arrest in human A549 cells assessed as accumulation at G0/G1 phase at 20 nM after 48 hrs by propidium iodide staining-based flow cytometric analysis (reference value: 49.6 %); assay type: functional
# [11] = target: Epidermal growth factor receptor (Homo sapiens) (UniProt P00533); assay: Inhibition of EGFR-mediated ERK1/2 phosphorylation in EGF-stimulated human A549 cells pretreated at 5 to 100 nM by Western blot analysis; assay type: cell-based
# SW480 = assay: Antiproliferative activity against human SW480 cells after 3 days by SRB assay; assay type: functional, cell-based; settings: SW480, 72 h
# How it was run: (§4)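 Cells seeded at 5 × 10^4 cells/mL and exposed to a range of concentrations for 3 days. Fixed with 10% TCA, then SRB stain read. Growth expressed as % of solvent-treated control. IC50 obtained by nonlinear regression of percent survival versus concentration.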
# Mus musculus = assay: Toxicity in BALB/c mouse xenografted with human A549 cells in assessed as body weight at 0.5 mg/kg, po once daily for 14 days measured for 27 days relative to control; assay type: organism-based; design: dose 0.5 mg/kg, route oral; settings: in vivo, 648 h
# How it was run: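 Female nu/nu mice were injected sc in the right flank with 3 × 10^6 A549 cells. At about 100 mm3 tumour volume, mice were randomised into groups of five. Compound was given orally at 0.2 or 0.5 mg/kg once daily for 14 days in ethanol/Tween 80/H2O (1:1:98). Body weight and overt toxicity were monitored against vehicle controls.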
# A549 [12] = assay: Cell cycle arrest in human A549 cells assessed as accumulation at Sub-G1 phase at 5 nM after 24 hrs by propidium iodide staining-based flow cytometric analysis (reference value: 0.2 %); assay type: functional
# [13] = target: Signal transducer and activator of transcription 3 (Homo sapiens) (UniProt P40763); assay: Inhibition of STAT3 phosphorylation in human A549 cells after 24 hrs by Western blot analysis; assay type: cell-based; how it was run: as §1
# [14] = target: Hepatocyte growth factor receptor (Homo sapiens) (UniProt P08581); assay: Inhibition of c-Met-mediated Akt phosphorylation in HGF-stimulated human A549 cells pretreated at 5 to 100 nM by Western blot analysis; assay type: cell-based; how it was run: as §2
# A549 [15] = assay: Downregulation of CDK4 expression in human A549 cells at G1 phase at 5 to 100 nM after 24 to 48 hrs by Western blot analysis; assay type: functional, cell-based; how it was run: as §3
# [16] = target: Hepatocyte growth factor receptor (Homo sapiens) (UniProt P08581); assay: Inhibition of c-Met-mediated STAT3 phosphorylation in HGF-stimulated human A549 cells pretreated at 5 to 100 nM by Western blot analysis; assay type: cell-based; how it was run: as §2
# PC-3 = assay: Antiproliferative activity against human PC3 cells after 3 days by SRB assay; assay type: functional, cell-based; settings: PC-3, 72 h; how it was run: as §4
# NCI-H292 [17] = assay: Antiproliferative activity against gefitinib resistant human NCI-H292 cells after 3 days by SRB assay; assay type: functional, cell-based; settings: NCI-H292, 72 h
# A549 [18] = assay: Cell cycle arrest in human A549 cells assessed as accumulation at Sub-G1 phase at 5 nM after 48 hrs by propidium iodide staining-based flow cytometric analysis (reference value: 0.2 %); assay type: functional
# A549 [19] = assay: Cell cycle arrest in human A549 cells assessed as accumulation at G2/M phase at 20 nM after 24 hrs by propidium iodide staining-based flow cytometric analysis (reference value: 18.9 %); assay type: functional
# A549 [20] = assay: Cell cycle arrest in human A549 cells assessed as accumulation at G2/M phase at 20 nM after 48 hrs by propidium iodide staining-based flow cytometric analysis (reference value: 18.9 %); assay type: functional
# NCI-H292 [21] = assay: Antiproliferative activity against human NCI-H292 cells after 3 days by SRB assay; assay type: functional, cell-based; settings: NCI-H292, 72 h
# A549 [22] = assay: Cell cycle arrest in human A549 cells assessed as accumulation at Sub-G1 phase at 100 nM after 24 hrs by propidium iodide staining-based flow cytometric analysis (reference value: 0.2 %); assay type: functional
# A549 [23] = assay: Antiproliferative activity against human A549 cells after 3 days by SRB assay; assay type: functional, cell-based; settings: A549, 72 h; how it was run: as §4
# A549 [24] = assay: Upregulation of p21 expression in human A549 cells at G1 phase at 5 to 100 nM after 24 to 48 hrs by Western blot analysis; assay type: functional, cell-based; how it was run: as §1
# A549 [25] = assay: Cell cycle arrest in human A549 cells assessed as accumulation at G2/M phase at 5 nM after 24 hrs by propidium iodide staining-based flow cytometric analysis (reference value: 18.9 %); assay type: functional
# Chain of Hepatocyte growth factor receptor (Homo sapiens) (P08581 whole entry): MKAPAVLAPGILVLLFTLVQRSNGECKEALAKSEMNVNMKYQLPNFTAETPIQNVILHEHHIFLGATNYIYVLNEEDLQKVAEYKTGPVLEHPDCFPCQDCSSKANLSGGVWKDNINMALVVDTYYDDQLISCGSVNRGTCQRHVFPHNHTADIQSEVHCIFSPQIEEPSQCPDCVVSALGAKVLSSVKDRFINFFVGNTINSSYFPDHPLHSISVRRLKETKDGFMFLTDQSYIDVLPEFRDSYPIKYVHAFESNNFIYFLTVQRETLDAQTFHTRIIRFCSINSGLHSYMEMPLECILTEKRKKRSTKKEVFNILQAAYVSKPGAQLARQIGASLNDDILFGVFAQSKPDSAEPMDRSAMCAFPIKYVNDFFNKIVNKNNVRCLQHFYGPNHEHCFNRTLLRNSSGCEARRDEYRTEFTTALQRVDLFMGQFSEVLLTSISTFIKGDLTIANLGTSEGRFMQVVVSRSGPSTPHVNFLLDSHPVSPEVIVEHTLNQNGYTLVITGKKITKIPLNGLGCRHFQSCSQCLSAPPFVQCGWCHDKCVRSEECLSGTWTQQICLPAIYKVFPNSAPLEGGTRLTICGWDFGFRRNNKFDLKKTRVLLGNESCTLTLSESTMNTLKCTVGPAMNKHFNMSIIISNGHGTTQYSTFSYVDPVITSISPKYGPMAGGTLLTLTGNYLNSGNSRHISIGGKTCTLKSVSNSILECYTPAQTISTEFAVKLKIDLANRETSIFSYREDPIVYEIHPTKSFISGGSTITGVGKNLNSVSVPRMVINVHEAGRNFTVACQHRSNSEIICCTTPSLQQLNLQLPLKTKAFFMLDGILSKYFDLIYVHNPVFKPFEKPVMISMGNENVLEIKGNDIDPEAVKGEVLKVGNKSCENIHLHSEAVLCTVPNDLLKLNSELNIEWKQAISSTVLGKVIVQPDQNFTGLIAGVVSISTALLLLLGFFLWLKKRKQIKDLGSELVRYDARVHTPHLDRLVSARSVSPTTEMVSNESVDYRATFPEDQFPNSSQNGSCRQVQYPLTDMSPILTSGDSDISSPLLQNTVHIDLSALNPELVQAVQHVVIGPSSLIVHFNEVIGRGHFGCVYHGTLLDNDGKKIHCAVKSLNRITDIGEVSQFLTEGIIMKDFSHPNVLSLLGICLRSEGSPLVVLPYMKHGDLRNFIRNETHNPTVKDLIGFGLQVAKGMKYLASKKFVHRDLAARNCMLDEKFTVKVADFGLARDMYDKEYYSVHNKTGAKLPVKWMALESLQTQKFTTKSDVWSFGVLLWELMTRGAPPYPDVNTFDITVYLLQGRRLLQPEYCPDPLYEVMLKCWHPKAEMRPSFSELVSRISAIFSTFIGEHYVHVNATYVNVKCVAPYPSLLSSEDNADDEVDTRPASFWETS
# Chain of Epidermal growth factor receptor (Homo sapiens) (P00533 whole entry): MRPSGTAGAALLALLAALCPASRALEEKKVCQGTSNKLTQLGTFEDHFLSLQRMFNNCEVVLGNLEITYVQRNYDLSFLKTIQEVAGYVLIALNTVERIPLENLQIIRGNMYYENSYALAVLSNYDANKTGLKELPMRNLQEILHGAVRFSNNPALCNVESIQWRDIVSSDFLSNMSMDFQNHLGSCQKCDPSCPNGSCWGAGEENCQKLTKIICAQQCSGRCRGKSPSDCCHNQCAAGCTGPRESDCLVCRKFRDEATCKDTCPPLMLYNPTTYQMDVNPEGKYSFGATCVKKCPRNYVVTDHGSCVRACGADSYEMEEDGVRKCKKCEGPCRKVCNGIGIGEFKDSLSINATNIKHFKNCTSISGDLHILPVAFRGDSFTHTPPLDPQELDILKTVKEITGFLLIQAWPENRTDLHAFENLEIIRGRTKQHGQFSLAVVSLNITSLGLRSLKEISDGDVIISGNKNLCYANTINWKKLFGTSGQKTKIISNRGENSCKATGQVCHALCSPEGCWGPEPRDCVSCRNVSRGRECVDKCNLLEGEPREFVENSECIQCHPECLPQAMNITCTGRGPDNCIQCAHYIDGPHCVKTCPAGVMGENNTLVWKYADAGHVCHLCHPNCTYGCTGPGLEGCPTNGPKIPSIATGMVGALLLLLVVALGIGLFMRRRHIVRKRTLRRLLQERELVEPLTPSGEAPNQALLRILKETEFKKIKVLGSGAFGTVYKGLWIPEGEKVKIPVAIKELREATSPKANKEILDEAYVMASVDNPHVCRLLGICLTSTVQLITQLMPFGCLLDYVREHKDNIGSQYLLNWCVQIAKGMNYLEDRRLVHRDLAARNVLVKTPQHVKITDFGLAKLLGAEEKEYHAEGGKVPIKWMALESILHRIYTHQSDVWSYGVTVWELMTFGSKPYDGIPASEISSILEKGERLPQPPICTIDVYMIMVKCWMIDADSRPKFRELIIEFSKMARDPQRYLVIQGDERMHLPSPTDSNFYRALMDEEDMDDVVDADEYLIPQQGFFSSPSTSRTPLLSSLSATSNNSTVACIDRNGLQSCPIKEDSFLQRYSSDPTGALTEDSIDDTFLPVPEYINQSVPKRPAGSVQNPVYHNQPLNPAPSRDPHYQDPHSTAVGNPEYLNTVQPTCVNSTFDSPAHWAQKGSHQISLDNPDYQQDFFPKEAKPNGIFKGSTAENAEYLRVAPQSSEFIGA
# Chain of Mitogen-activated protein kinase; ERK1/ERK2 (Homo sapiens) (P27361 whole entry, looked up): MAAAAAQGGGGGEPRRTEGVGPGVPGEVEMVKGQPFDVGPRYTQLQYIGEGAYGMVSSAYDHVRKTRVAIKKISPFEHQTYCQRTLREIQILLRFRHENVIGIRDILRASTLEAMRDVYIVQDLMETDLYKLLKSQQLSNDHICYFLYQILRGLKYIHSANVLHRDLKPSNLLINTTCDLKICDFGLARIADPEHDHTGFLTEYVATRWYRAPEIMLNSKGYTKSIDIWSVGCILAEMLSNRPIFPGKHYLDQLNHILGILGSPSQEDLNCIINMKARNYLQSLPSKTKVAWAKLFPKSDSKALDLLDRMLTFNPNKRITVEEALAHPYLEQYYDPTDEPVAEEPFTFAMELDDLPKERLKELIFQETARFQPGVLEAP
# Chain of Mitogen-activated protein kinase; ERK1/ERK2 (Homo sapiens) (P28482 whole entry, looked up): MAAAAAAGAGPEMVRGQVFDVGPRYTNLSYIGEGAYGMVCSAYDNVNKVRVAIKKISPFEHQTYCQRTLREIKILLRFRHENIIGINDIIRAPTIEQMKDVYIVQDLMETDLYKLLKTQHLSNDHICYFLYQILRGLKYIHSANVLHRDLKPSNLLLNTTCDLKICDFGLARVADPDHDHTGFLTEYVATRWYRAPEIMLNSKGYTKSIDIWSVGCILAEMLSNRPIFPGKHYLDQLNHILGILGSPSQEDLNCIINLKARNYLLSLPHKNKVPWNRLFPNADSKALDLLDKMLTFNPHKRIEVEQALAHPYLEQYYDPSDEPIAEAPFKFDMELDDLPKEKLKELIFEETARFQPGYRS
# Chain of Signal transducer and activator of transcription 3 (Homo sapiens) (P40763 whole entry): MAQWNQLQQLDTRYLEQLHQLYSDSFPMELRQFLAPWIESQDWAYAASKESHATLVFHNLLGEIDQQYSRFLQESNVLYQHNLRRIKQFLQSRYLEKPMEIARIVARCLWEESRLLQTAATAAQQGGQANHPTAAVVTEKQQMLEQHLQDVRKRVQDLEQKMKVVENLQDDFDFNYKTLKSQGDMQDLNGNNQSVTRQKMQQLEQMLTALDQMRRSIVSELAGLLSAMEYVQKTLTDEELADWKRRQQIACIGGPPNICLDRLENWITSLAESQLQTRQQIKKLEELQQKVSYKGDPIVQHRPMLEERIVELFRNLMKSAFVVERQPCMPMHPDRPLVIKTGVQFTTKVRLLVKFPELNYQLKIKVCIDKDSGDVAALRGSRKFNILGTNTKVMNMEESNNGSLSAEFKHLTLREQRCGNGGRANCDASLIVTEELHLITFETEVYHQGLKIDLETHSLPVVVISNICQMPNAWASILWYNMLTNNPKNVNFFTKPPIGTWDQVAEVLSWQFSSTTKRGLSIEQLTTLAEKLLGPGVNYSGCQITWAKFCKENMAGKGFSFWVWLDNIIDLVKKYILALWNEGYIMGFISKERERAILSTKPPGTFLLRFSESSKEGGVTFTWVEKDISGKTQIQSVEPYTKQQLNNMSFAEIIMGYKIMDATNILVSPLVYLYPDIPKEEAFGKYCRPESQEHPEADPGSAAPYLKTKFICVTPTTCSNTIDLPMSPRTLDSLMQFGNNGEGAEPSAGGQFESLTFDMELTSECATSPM
structure (smiles),measurement,setting,value
C=C(C)[C@@]12O[C@@]3(/C=C/C=C/CCCCC)O[C@@H]1[C@@H]1[C@@H]4O[C@]4(CO)[C@@H](O)[C@]4(O)C(=O)C(C)=C[C@H]4[C@@]1(O3)[C@H](C)[C@H]2OC(C)=O [YUANHUADINE],inhibition,[1],Active
same,inhibition,[2],Active
same,Activity,A549 [3],1.8%
same,Activity,A549 [4],Active
same,Activity,A549 [5],7.3%
same,growth inhibition (GI),A549 [6],Active
same,Activity,A549 [7],28%
same,inhibition,[8],Active
same,Activity,A549 [9],26.3%
same,Activity,A549 [10],62.2%
same,inhibition,[11],Active
same,IC50,SW480,11.8 µM
same,Activity,Mus musculus,Non-toxic
same,Activity,A549 [12],2%
same,inhibition,[13],Dose-dependent effect
same,inhibition,[14],Active
same,Activity,A549 [15],Active
same,inhibition,[16],Active
same,IC50,PC-3,7.4 µM
same,IC50,NCI-H292 [17],< 1 pM
same,Activity,A549 [18],7.5%
same,Activity,A549 [19],24.5%
same,Activity,A549 [20],22.2%
same,IC50,NCI-H292 [21],< 1 pM
same,Activity,A549 [22],0.3%
same,IC50,A549 [23],0.012 µM
same,Activity,A549 [24],Active
same,Activity,A549 [25],27.5%
